FN deposit inh: inhibitors of fibronectin matrix deposition, primary screen, AH1F cells, Alexa488-fibronectin fluorescence, plate reader; AH1F fibroblasts, overnight; inhibition, % at 12.6 µM; 350,000 tested, 0.086% active; AID 743247, 2014;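 active means mean inhibition across replicates of 30% or more, regardless of how many single replicates reach that level; inconclusive means mean under 30% yet at least half of replicates reach 30%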;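 further: positive control wells lacked labelled fibronectin entirely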
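test system = AH1F fibroblasts assembling fluorescent fibronectin matrix | quantity = 10000 AH1F cells per well | buffer or medium = DMEM plus 2% serum, read in PBS | doses = single dose, pinned | incubation = 1 h cell attachment, overnight exposure to compound and label | detection = fluorescence at 485 nm excitation, 525 nm emission | read-out basis = inhibition from reduced deposited-fibronectin fluorescence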
C2C12 statin: suppressors of statin myotoxicity in C2C12 myotubes, primary screen, cell-based, single point, plate reader; rescue of ATP level, % at 7.49 µM; C2C12 myotubes + simvastatin, ATP luminescence, 48 h; scaled: DMSO 0, geranylgeraniol control 100; 330,000 tested, 0.78% active;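 active means mean ATP rescue above about 67%, or every replicate alone reaching that limit, limit read from the data, passing the limit was not always enough; inconclusive means no clear call, values can overlap the other calls; inactive means mean under the limit and some replicate under it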;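 further: myotubes were challenged with 10 µM simvastatin during compound exposure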
rRNA inh HTS: reduced GFP signal of wild-type E. coli, primary screen, bacterial rRNA inhibitor project, GFP/RFP fluorescence, OD600, single point; E. coli WT GFP vs humanized-ribosome RFP mutants, 24 h; stronger effect = lower value; DMSO median 0, no signal -100; GFP signal change (wild-type ribosome), % (test concentration not listed); 350,000 tested, 1.6% active;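 active means significant combined selectivity score with lowered wild-type GFP, culture density cut under 30%, mutant RFP and density less affected; inactive means any of these conditions unmet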
FGF22 binding: binders of human FGF22 protein, primary screen, FGF22 synaptogenesis inhibitor project, biophysical, thermal shift, single point. Fibroblast growth factor 22 (Homo sapiens), Q9HCT0. recombinant FGF22 thermal shift, SYPRO orange fluorescence; percent of sucrose octasulfate shift, DMSO zero. activity (Tm shift, normalised), % at 9.99 µM. 340,000 tested, 1.5% active. AID 651658, 2012;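 active means mean Tm shift, scaled 0 neutral to 100 positive control, at about 1.3% or above, every replicate too, limit read from the data; inconclusive means no clear call, values can overlap the other calls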
SIRT5 block: SIRT5 desuccinylase inhibitors, primary screen, biochemical, fluorescence imaging, single point, set 5; NAD-dependent protein deacylase sirtuin-5, mitochondrial (Homo sapiens), Q9NXA8; inhibition, % at 15 µM; AID 652115, 2013; 330,000 tested, 1.1% active; Purified SirT5, succinyl-peptide AMC, trypsin-coupled fluorescence; in the data active means inhibition above about 15%; inconclusive means no clear call, values can overlap the other calls
E-sel inducer: E-selectin induction in HUVECs, primary screen, imaging, HUVEC, immunofluorescence imaging, single point; normalized: neutral wells 0, TNF-alpha wells 100; 260,000 tested, 0.37% active; AID 686992, 2013; activation, % at 7.58 µM;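 active means mean E-selectin-positive cell signal at least 10% of the positive control, reached in at least 60% of replicates, without over 20% cell loss; inconclusive means no rule given, readout overlaps actives, possibly toxicity-flagged; inactive means the rest, including those meeting only one limit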
Target sequence (P16581 whole entry, looked up): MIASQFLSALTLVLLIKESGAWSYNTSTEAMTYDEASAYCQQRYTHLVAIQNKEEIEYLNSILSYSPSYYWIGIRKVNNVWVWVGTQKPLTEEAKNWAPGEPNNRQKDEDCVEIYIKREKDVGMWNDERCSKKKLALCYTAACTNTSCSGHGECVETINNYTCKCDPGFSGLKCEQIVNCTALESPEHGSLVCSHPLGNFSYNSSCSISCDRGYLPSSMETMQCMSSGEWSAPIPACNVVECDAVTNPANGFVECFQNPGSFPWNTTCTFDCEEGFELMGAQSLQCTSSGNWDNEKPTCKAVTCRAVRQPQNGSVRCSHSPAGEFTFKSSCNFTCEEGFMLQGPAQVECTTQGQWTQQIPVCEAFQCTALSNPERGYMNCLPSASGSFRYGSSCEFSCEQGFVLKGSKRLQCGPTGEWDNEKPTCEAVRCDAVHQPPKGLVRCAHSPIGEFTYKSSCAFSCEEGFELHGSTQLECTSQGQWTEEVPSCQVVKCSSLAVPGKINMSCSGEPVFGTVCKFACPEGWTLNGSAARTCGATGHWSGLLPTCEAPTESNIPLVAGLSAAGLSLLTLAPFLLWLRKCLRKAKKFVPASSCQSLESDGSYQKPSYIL
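Test system – human umbilical vein endothelial cells (HUVEC), E-selectin induction · Input – 3,000 HUVEC seeded per well · Buffer or medium – EGM-2, gelatin · Compound dosing – single-point compound dose · Detection – immunofluorescence imaging · Measure – percent E-selectin-positive cells · Controls – TNF-alpha high, DMSO low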
An asterisk follows results filed as active; ? = inconclusive; · = no result given; + = active, no number; ! = a repeat was not active. Compounds with a hit are over-represented: about 4% of the library has one in this group of screens.

SMILES | FN deposit inh | C2C12 statin | rRNA inh HTS | FGF22 binding | SIRT5 block | E-sel inducer
CC(C)(C)n1nnnc1C(c1cccnc1)N1CCOCC1 (centres undefined) | -5 | -1 | -20 | 0 | 20* | 3
Fc1ccc(Cn2c(-c3cscn3)nc3ccccc32)c(Cl)c1 | 2 | 47 | · | · | · | ·
CC(C)NC(=O)N1C[C@H]2[C@@H](c3ccccc31)[C@@H](CO)N2Cc1ccc(Cl)cc1 | · | 1 | -2 | 0 | -5 | 0
COc1ccc(C2NCCc3cc(OC)c(OC)cc32)cc1OC (centres undefined) | + | 1 | · | · | · | ·
COc1ccc(NC(=O)Nc2ccc3c(c2)CC(=O)N([C@H](C)CO)C[C@H](C)[C@@H](CN(C)Cc2ccc(Oc4ccccc4)cc2)O3)cc1 | · | -12 | 1 | 0 | 23* | 12
O=C(NC1CCCc2ccccc21)c1ccc([N+](=O)[O-])cc1 (centres undefined) | 2 | 2 | -5 | 43* | 7 | ·
CCOC(=O)C1CCN(C(=O)c2cc(S(=O)(=O)N(C)C)ccc2N2CCCC2)CC1 | 4 | -1 | 4 | 0 | -4 | ·
CCOC(=O)Cc1nnc(NC(=O)CCc2ccccc2)s1 | -7 | · | 0 | 0 | 17* | 0
O=C1c2ccccc2NC2(CCCC2)N1NS(=O)(=O)c1ccccc1 | 3 | · | 2 | 0 | -5 | ·
CCCN1C(=O)C(O)(C/C(C)=N/O)c2ccccc21 (centres undefined) | · | 125* | · | · | · | ·
Cc1c(Br)c(O)c(Br)c(O)c1/C=N/n1c(-c2ccccc2)n[nH]c1=S | · | -4 | 2 | · | 30* | ·
CCCNC(=O)N1CCC2(CC1)CN(C(C)=O)[C@@H](CO)c1[nH]c3cc(OC)ccc3c12 | · | · | 2 | · | · | ·
COCC(=O)N[C@@H]1CC[C@@H](CC(=O)N2CCCCC2)O[C@@H]1CO | 7 | 7 | 2 | 0 | -1 | 0
CC1CC(C)(C)NC(=S)O1 (centres undefined) | 1 | · | 15 | 43*! | -1 | 1
S=C(c1ccc(-c2cccc(Cl)c2)o1)N1CCCCC1 | 3 | · | -29* | 0 | -5 | 0
O=C(COC(=O)c1ccc(O)cc1)Nc1ncc(Cl)cc1Cl | 2 | -5 | · | 44* | 2 | 1
C[C@@H]1CCCCO[C@@H](CN(C)C(=O)C2CCCCC2)[C@@H](C)CN([C@@H](C)CO)C(=O)c2cc(NC(=O)c3ccncc3)ccc2O1 | · | 29 | 1 | 0 | 0 | 1
C[C@@H]1CN([C@@H](C)CO)C(=O)c2cc(NC(=O)Cc3cn(C)c4ccccc34)ccc2O[C@@H]1CN(C)Cc1ccc(-c2ccccc2)cc1 | · | -23 | 1 | -1 | 6 | 0
C[C@@H]1CCCCO[C@H](CN(C)Cc2ccc(C(=O)O)cc2)[C@@H](C)CN([C@H](C)CO)C(=O)c2cc(NS(=O)(=O)c3ccccc3)ccc2O1 | 2 | 0 | 2 | 0 | · | 0
O=C(C[C@@H]1CC[C@H]2[C@@H](COC[C@H](O)CN2Cc2nccs2)O1)NCc1ccc(-c2ccccc2)cc1 | -9 | 12 | -7 | 0 | -3 | 0
C[C@@H]1CN([C@H](C)CO)C(=O)Cc2cc(NC(=O)CCN3CCOCC3)ccc2O[C@@H]1CN(C)C(=O)Nc1ccc2c(c1)OCO2 | · | -27 | 9 | 0 | 2 | 3
COCC(=O)Nc1cccc(-c2ccc3nncn3n2)c1 | 6 | -5 | 9 | 0 | -2 | ·
COc1cc2c(c3ccccc13)CCCC2=O | 5 | 0 | -7 | 43* | · | 0
CCCN1CCN(C(=O)c2ccc(CS(=O)c3ccc(Br)cc3)o2)CC1 (centres undefined) | 0 | 9 | 6 | 0 | · | ·
CC(C)CC#Cc1ccc2c(c1)O[C@@H](CN(C)S(=O)(=O)c1cccc(F)c1)[C@@H](C)CN([C@H](C)CO)S2(=O)=O | · | 1 | -2 | 0 | 20* | 0
CN(C)CC(=O)N1CCCCN2[C@@H](CO)[C@@H](c3ccc(/C=C/c4ccccc4)cc3)[C@@H]2C1 | · | -15 | 2 | 1 | 5 | 0
C[C@H](CO)N1C[C@H](C)[C@H](CN(C)Cc2ccc3c(c2)OCO3)Oc2c(NC(=O)c3nc4ccccc4s3)cccc2C1=O | 16 | · | -10 | 1 | 0 | 0

Source: PubChem
